DNA FID counter: compounds displacing fluorescent DNA intercalator, primary screen, artefact control for HCV NS3 helicase inhibitor project, biochemical, FID fluorescence. AID 1845, 2009. DNA fluorescent intercalator displacement. actives 0.17% (n = 290,000). inhibition, % at 7.9 µM; in the data active = inhibition above about 37%;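 note: higher means more ethidium bromide displaced from hairpin DNA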
core dimer inh: inhibitors of HCV core protein dimerization, primary screen, biochemical, TR-FRET, high-throughput | TR-FRET GST/Flag-core106 dimerization, 1536-well | inhibition, % at 5 µM | actives 0.33% (n = 300,000) | AID 1899, 2009;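 active = inhibition above the mean of all tested compounds plus 3 SD, set per screening campaign, cut at about 45% in these data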
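Material: Tagged HCV core106 pair (GST and Flag) | Amount: GST-core106 13.5 nM, Flag-core106 17 nM | Medium: KF-containing HEPES buffer, pH 7.45, DTT, CHAPS, BSA | Reagent: Eu donor and XL665 acceptor anti-tag antibodies | Schedule: 4 h at 22.5 °C | Technique: Time-resolved FRET, ex 340 nm, em 617 and 671 nm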
p-CIP stab down: p/CIP-EGFP fusion destabilizers, primary screen, fluorescence, F442A cells | decrease of EGFP signal, % at 10 µM | 16 h | actives 0.01% (n = 290,000);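 active = EGFP signal decrease of at least 30% at 10 µM or well 3 SD below plate mean, unless failing retest; inactive = the rest, including hits failing retest or dose response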
GPR7 antag: GPR7 receptor antagonists, primary screen, cell-based, fluorescence, single concentration; inhibition, % at 4.4 µM; actives 1.1% (n = 290,000); GPR7-expressing cells, fluorescence antagonist assay; in the data active = inhibition above about 16%, passing the limit was not always enough;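 note: cells stimulated with the agonist NPW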
Target sequence (P48145 whole entry, looked up): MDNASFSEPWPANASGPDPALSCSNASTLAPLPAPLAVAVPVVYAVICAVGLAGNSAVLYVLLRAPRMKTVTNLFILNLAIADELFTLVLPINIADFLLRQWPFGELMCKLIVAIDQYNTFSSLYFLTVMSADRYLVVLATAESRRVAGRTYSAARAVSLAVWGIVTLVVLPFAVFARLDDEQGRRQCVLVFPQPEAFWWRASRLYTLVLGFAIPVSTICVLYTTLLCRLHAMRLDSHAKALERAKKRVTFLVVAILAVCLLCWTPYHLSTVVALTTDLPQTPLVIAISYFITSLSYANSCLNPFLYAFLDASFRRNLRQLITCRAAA
NS3 helicase inh: inhibitors of HCV NS3 helicase, primary screen, biochemical, Cy5 molecular beacon fluorescence; NS3 helicase DNA unwinding; inhibition, % at 10.9 µM; actives 0.56% (n = 290,000);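 active = inhibition above the mean of all tested compounds plus 3 SD, set per campaign, cut at about 35% in these data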
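Assay system: hepatitis C virus NS3 helicase domain fragment enzyme. Also added: annealed dual-labelled DNA beacon duplex, ATP-started. Timing: 1 h reaction at 25 °C, ATP-initiated. Technique: Cy5 fluorescence at 0 and 60 min, beacon hairpin quenching. Evaluation: % inhibition of unwinding. Replication: one well per compound.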
GPR7 antag conf: GPR7 receptor antagonists, confirmation, cell-based, fluorescence, single concentration. shares compounds with GPR7 antag. GPR7-expressing cells, calcium fluorescence antagonist mode. inhibition, % at 4.4 µM. actives 52% (n = 2,400). AID 1952, 2009; in the data active = inhibition above about 24%;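 note: stimulated with the GPR7 agonist NPW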
MCHR1 antag: MCHR1 antagonists in cells, counter-screen for GPR7 antagonist project, cell-based, fluorescence, human. shares compounds with GPR7 antag. MCHR1-expressing cells, fluorescence antagonist assay. inhibition, % at 4.4 µM. actives 62% (n = 2,400). AID 2148, 2009; in the data active = inhibition above about 22%
Each line names hits and unclear results; the compound was inactive in the other large screens (follow-up assays come after a bar, where shown). Shown are actives, neighbours in structure and some others; about 1.9% of the full set was active somewhere.

O=C(COc1cccc(Cl)c1)Nc1ccccc1N1CCCCC1	none (no result: DNA FID counter, p-CIP stab down, GPR7 antag, NS3 helicase inh)
CCOc1cc(S(=O)(=O)NCCCN2CCOCC2)ccc1F	none
CC[n+]1ccccc1/C=C/c1ccc(N(C)C)cc1	none (no result: core dimer inh)
CC(C)C(NC(=O)CN1C(=O)c2ccccc2C1=O)c1ccccc1 (configuration not stated)	none (no result: core dimer inh)
O=C(O)c1ccc(CNS(=O)(=O)c2ccc3ccccc3c2)cc1	GPR7 antag 23 | GPR7 antag conf inactive | MCHR1 antag inactive
COc1ccc(CC(=O)O/N=C(\N)c2ccccn2)cc1OC	GPR7 antag 24 (no result: core dimer inh) | GPR7 antag conf inactive | MCHR1 antag inactive
Cc1ccccc1OCC(=O)Nc1ccc2c(c1)n(C)c(=O)n2C	none
COc1ccc(-c2c(NC(=O)c3ccco3)oc3c(C)cccc3c2=O)cc1	none
CCOC(=O)C(C)On1c(-c2ccccc2)nc2ccc([N+](=O)[O-])cc21 (configuration not stated)	none (no result: GPR7 antag) | MCHR1 antag inactive
CCc1nc2ccc(C(=O)N3CCN(c4ccc([N+](=O)[O-])cc4)CC3)cc2nc1CC	GPR7 antag 29 | GPR7 antag conf 24 | MCHR1 antag 86
CCC(NC(=O)c1ccc2nc(Cc3ccc(OC)cc3)oc2c1)c1ccncc1 (configuration not stated)	GPR7 antag 46 | GPR7 antag conf 39 | MCHR1 antag 70
O=C1N(CN2CCN(Cc3ccccc3)CC2)c2ccccc2C12OCCCO2	none
CCCc1ccc(-c2cc(C(=O)N/N=C/c3ccc([N+](=O)[O-])o3)c3ccccc3n2)cc1	none
CCc1cc(=O)oc2cc(OCC(=O)N3CCC(C(=O)O)CC3)ccc12	none
CCN(C(=O)CN1CCCCC1)C1(C)C(=O)c2ccccc2C1=O	none
CCc1cc2cc(C(=O)N3CCN(Cc4ccccc4)CC3)sc2s1	GPR7 antag 28 | GPR7 antag conf inactive | MCHR1 antag 45
CCOc1ccccc1CN1CCN(Cc2ccc(C)o2)CC1CCO (configuration not stated)	none
COCc1cc(C)nc(SCc2ccc([N+](=O)[O-])cc2)c1C#N	GPR7 antag 29 | GPR7 antag conf inactive | MCHR1 antag inactive
O=C(CCCCCn1c(=S)[nH]c2ccc(Br)cc2c1=O)NCC1CCCO1 (configuration not stated)	none
C/C(=N\NC(=O)CNC(=O)c1ccco1)c1ccc(Br)cc1	GPR7 antag 24 | GPR7 antag conf inactive | MCHR1 antag inactive
COC(=O)c1c(NC(=O)CN2CCC(C(N)=O)CC2)c2c(C)cccc2n1C	none
COc1ccc(C2C(O)C(c3c[nH]c4ccccc34)=NN2C(=O)CCl)cc1 (configuration not stated)	GPR7 antag 22.4 | GPR7 antag conf 38.7 | MCHR1 antag 46.8
NC(=S)N=Nc1c(O)[nH]c2c(Br)cc(Br)cc12	GPR7 antag 33.5 | GPR7 antag conf inactive | MCHR1 antag 27.6
COc1ccc(C(CNC(=O)c2ccc(Cl)c(NC(=O)c3cccs3)c2)N2CCCC2)cc1 (configuration not stated)	none (no result: DNA FID counter, p-CIP stab down, GPR7 antag, NS3 helicase inh)
COc1ccc(CCNC(=O)c2ccc3c(c2)OCCO3)cc1	GPR7 antag 28 | GPR7 antag conf inactive | MCHR1 antag inactive
O=C(c1cc(COc2c(F)cccc2F)on1)N(Cc1ccccc1)CC1CC1	none
Cn1c(=O)c2ccccc2n(Cc2ccccc2Cl)c1=O	none
O=C(CSc1nc(-c2ccccc2)cs1)Nc1nccs1	GPR7 antag 27 | GPR7 antag conf inactive | MCHR1 antag inactive
Cn1nc(C(=O)OCC(=O)Nc2ccc(S(N)(=O)=O)cc2)c2ccccc2c1=O	none
CCN(CC(=O)Nc1ccccc1OC)C(=O)c1ccc(N(C)S(=O)(=O)c2ccc(C)cc2)cc1	none (no result: DNA FID counter, p-CIP stab down, GPR7 antag, NS3 helicase inh)
COc1ccc(CN(C)Cc2nc(Cc3cccc(F)c3)no2)c2cccnc12	GPR7 antag 30 | GPR7 antag conf inactive | MCHR1 antag 43
Cc1cc(C[n+]2cc(Cl)ccc2N)c2ncccc2c1	GPR7 antag 23 | GPR7 antag conf 29 | MCHR1 antag 24
CCc1ccc(NC(=O)C/C(C)=N/NC(=O)COc2ccc(C)cc2Br)cc1	GPR7 antag 42 | GPR7 antag conf inactive | MCHR1 antag inactive
O=C(c1ccc(S(=O)(=O)Nc2ccccc2)cc1)N1CCCCCCC1	GPR7 antag 25 | GPR7 antag conf inactive | MCHR1 antag inactive
CN1C[C@@H]2C(c3ccc(Cl)nc3)C3(c4ccc(C#N)cc4)CC2(C3)[C@H]1c1ccccc1 (some centres not stated)	none (no result: DNA FID counter, GPR7 antag, NS3 helicase inh)
Cc1ccc(-c2noc(Cn3nc(C(=O)O)c4ccccc4c3=O)n2)cc1	none
Cc1ccc(O)c(NC(=S)NC(=O)Cc2ccc(Cl)cc2)c1	GPR7 antag 99.0 | GPR7 antag conf 99.5 | MCHR1 antag 106.5
C=CCn1c(SCC(=O)NCC)nc2sc3c(c2c1=O)CCC3	none
CC(=O)Nc1ccc(S(=O)(=O)N(CCCN2CCOCC2)Cc2cccs2)cc1	GPR7 antag 25 | GPR7 antag conf inactive | MCHR1 antag inactive
O=C1CC(NS(=O)(=O)c2cccnc2)CN1c1cccc(F)c1 (configuration not stated)	none (no result: DNA FID counter, p-CIP stab down, GPR7 antag, NS3 helicase inh)
S=C(NCc1ccc(Cl)cc1)NC1CCN(Cc2ccccc2)CC1	GPR7 antag 25 | GPR7 antag conf 40 | MCHR1 antag 64
CCn1c(=O)c(C(=O)CN2CCOCC2)c(N)n(Cc2ccccc2)c1=O	none
O=C(NC1CCCCNC1=O)c1ccco1 (configuration not stated)	none
CC(NCc1cc(Br)ccc1OCC(=O)NCc1ccccc1)c1ccccc1 (configuration not stated)	GPR7 antag 30 | GPR7 antag conf 34 | MCHR1 antag 40
Brc1cc2c(cc1/C=N/Nc1nc(N3CCCCC3)nc(N3CCCCC3)n1)OCO2	GPR7 antag 25.3 (no result: core dimer inh) | GPR7 antag conf inactive | MCHR1 antag inactive
COc1ccc(CNC(=O)C(c2ccco2)N(C(=O)c2snc(C(N)=O)c2N)c2ccccc2OC)cc1 (configuration not stated)	none
Cc1ccc(C(O)(C(=O)NN(C(=O)c2ccccc2)c2ccccc2)c2ccc(C)cc2)cc1	GPR7 antag 36 | GPR7 antag conf 39 | MCHR1 antag 23
COc1ccc(CN(C)C(=O)C23CC4CC(CC(Cl)(C4)C2)C3)c(OC)c1OC	GPR7 antag 25 | GPR7 antag conf inactive | MCHR1 antag 23
CCN1CCN(c2oc(/C=C/c3ccccc3)nc2C#N)CC1	none
O=C(CSc1nnc(-c2cccnc2)n1Cc1ccco1)N1CCc2ccccc21	none
Cn1cccc1CC(=O)N/N=C/c1cccc([N+](=O)[O-])c1	none

Source: PubChem (several laboratories)
